Screens as filed in PubChem.
HIF activator: HIF pathway transcriptional activation | U2OS HRE-luciferase reporter, luminescence; normalized: DMSO 0%, desferrioxamine 100% | activation, % at 7.5 µM (by protocol) | actives 0.32% (n = 300,000);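 active means mean activation of at least 10% of the iron chelator positive control signal, with at least half of replicates also reaching 10%; inconclusive means mean and replicate majority disagree about reaching 10%; inactive means mean and most replicates under 10%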
ARNT TACC3 PPI: disruptors of human ARNT/TACC3 interaction | Q9Y6A5 | AlphaScreen His-ARNT PAS-B/GST-TACC3 binding, luminescence; TACC3 fragment carries E629A point mutation | inhibition, % at 9.99 µM | actives 0.66% (n = 390,000) | AID 623870;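 active means mean inhibition of replicates at least 50% and at least half of replicates each reaching 50%; inconclusive means half or more replicates reach 50% but mean below 50%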
T cruzi inh: T. cruzi replication inhibition | AID 1885 | inhibition, % (test concentration not listed) | T. cruzi beta-gal in NIH3T3, luminescence, 90 h | actives 1.4% (n = 300,000);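 active means mean inhibition across valid replicates above about 55%, limit read from the data; inconclusive means mean below that limit but half or more replicates reach it; inactive means mean below it, under half of replicates reach it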;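 further: signal also drops with host cell toxicity which is not excluded here; higher percent means less beta-gal luminescence so fewer parasites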
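Material: NIH/3T3 host cells with β-galactosidase reporter T. cruzi; Input: 5,000 host fibroblasts per well; Medium: DMEM, 2% fetal bovine serum; Compound: 50 nL DMSO compound solution per well; Schedule: 3 h host attachment, then at least 90 h co-culture; Detection: luminescent β-galactosidase signal after 60 min lysis.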
AI-2 QS modul: modulators of Vibrio harveyi AI-2 quorum sensing system; actives 0.4% (n = 300,000); activity change, % at 7.5 µM; Vibrio harveyi JMH597 AI-2 luminescence/OD600 ratio, 9 h; stronger effect = lower value; strain lacks LuxN and CqsS sensors; 0 = neutral-control median; in the data active means activity change below about -75%, passing the limit was not always enough; inconclusive means no clear call, values can overlap the other calls;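 further: luminescence divided by OD600 gain over 9 h not by final OD600 alone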
AlphaScreen ctr: interferes with AlphaScreen signal, flagging false ARNT-TACC3 hits | AC50, µM (highest dose often 68 µM) | actives 50% (n = 1,200) | His-ARNT PASB-GST AlphaScreen artifact counter-screen, luminescence | AID 651705 | shares compounds with ARNT TACC3 PPI;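 active means every separate test run was called active for a drop in luminescence, with AC50 within twice the top valid dose, actives reach about 71 µM in these data; inconclusive means the separate test runs disagree in their calls; inactive means all runs inactive, including signal change in the wrong direction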
A number is an active result; – = inactive; ? = inconclusive; · = no result given; + = active, no number. The list is not random: actives were taken first. Their share in the collection is about 2%.

SMILES	HIF activator	ARNT TACC3 PPI	T cruzi inh	AI-2 QS modul	AlphaScreen ctr
COCCC1CCCCN1C(=O)c1cc(COc2cccc(C(C)=O)c2)on1 (stereo not given)	–	–	–	–	·
C[C@H](CO)N1C[C@H](C)[C@H](CN(C)C(=O)c2ccccn2)Oc2ncc(C3=CCCCC3)cc2C1=O	·	–	·	·	·
CCCC1(c2ccccc2)NC(=O)N(CC(=O)Nc2ccc3c(c2)OCCO3)C1=O (stereo not given)	·	–	·	·	·
COc1cnc(-c2ccccn2)nc1Oc1cccc(C(F)(F)F)c1	–	·	–	–	·
CC1=NN(c2ccccc2C)C(=O)C1	·	+	·	·	–
O=C(COc1ccc(Cl)cc1)Nc1nnc(-c2ccco2)o1	–	25	–	–	–
O=c1cc(CSc2ccc(Cl)cc2)nc(-c2ccccn2)[nH]1	–	61	59	–	53µM
COc1ccccc1CN1[C@@H]2c3ccc(C4=CCCCC4)c(=O)n3C[C@H]1[C@H](CO)[C@H]2C(=O)N(C)C	·	–	·	·	·
O=C(CCc1ccccc1)Nc1nnc(-c2ccccn2)o1	–	52	–	–	–
CCc1c(C)nc(Nc2nc(C)c3ccc(OC)cc3n2)[nH]c1=O	–	51	–	–	–
COc1cccc(C(=O)Nc2ccc3c(c2)C(=O)N(C)C[C@@H](OC)[C@H](C)CN[C@H](C)CO3)c1	·	–	·	·	·
CCC(=O)NC(c1ccc(C)cc1)c1cc([N+](=O)[O-])c2cccnc2c1O (stereo not given)	–	58	63	–	11µM
CCN(C(=O)CSc1nccn1C)c1cccc2ccccc12	·	68	·	·	–
Cc1nc2ccccc2c(=O)n1/N=C/c1ccc(O)c(O)c1O	–	52	–	–	–
Cc1ccsc1C(=O)Nc1nnc(-c2ccco2)o1	–	54	–	-127	48µM
Cc1ccccc1-c1cnc2c(c1)C(=O)N([C@@H](C)CO)C[C@@H](C)[C@H](CN(C)Cc1cccnc1)O2	·	–	·	·	·
CCCNC(=O)N1C[C@@H](O)COC[C@@H]2O[C@H](CC(=O)NCCCN3CCOCC3)CC[C@H]21	·	–	·	·	·
O=C(Cc1ccccc1)Nc1nnc(-c2ccco2)o1	–	65	–	–	–
Cc1ccc(S(=O)(=O)CCC(=O)Nc2nc(-c3ccccn3)cs2)cc1	·	80	·	·	71µM
COc1cccc(/C=N/n2nnnc2N)c1OCc1ccccc1Cl	–	·	–	–	·
Cc1ccc2ccc3cccnc3c2n1	–	74	?	–	51µM
COc1ccc(-c2cnc3c(c2)C(=O)N([C@@H](C)CO)C[C@@H](C)[C@@H](CN(C)C(=O)C2CCC2)O3)cc1	·	–	·	·	·
N#CC1=C(N)Oc2c(ccc3cccnc23)C1c1ccccc1 (stereo not given)	–	57	–	–	71µM
CN(C)C(=O)CSc1cccc2cccnc12	–	60	–	–	15µM
C[C@H]1CN([C@@H](C)CO)C(=O)c2cccc(N(C)C)c2O[C@H]1CN(C)C(=O)Nc1ccc2c(c1)OCO2	·	–	·	·	·
SMILES	HIF activator	ARNT TACC3 PPI	T cruzi inh	AI-2 QS modul	AlphaScreen ctr
CC1CCCN(Cc2c(C(=O)N3CCc4ccccc4C3)nc3ccc(Cl)cn23)C1 (stereo not given)	–	–	–	–	·
C/C(=N\Nc1ccc2nncn2n1)c1ccco1	–	–	–	–	·
Cc1[nH]n(-c2ccccc2)c(=O)c1C(c1ccc(C(=O)O)cc1)c1c(C)[nH]n(-c2ccccc2)c1=O	–	18	–	–	–
Cc1ccc(S(=O)(=O)CCc2nnc(NC(=O)c3ccccn3)s2)cc1	–	73	–	–	34µM
Cc1ccc(S(=O)(=O)N(C)C[C@H]2Oc3c(NC(=O)NC(C)C)cccc3C(=O)N([C@@H](C)CO)C[C@@H]2C)cc1	·	–	·	·	·
O=C(N/N=C/c1cccc2ccccc12)c1ccncc1	–	–	–	–	·
CC(C)c1ccc(O)c(NC(=O)c2ncn[nH]2)c1	–	31	–	–	–
C[C@H](CO)N1C[C@H](C)[C@@H](CN(C)C(=O)C2CCC2)Oc2cc(C#CCN(C)C)ccc2S1(=O)=O	·	–	·	·	·
CC(=O)Nc1ccc2c(c1)C(=O)N(C)[C@@H]1CC[C@@H](CC(=O)NCc3ccc4c(c3)OCO4)O[C@H]1CO2	·	–	·	·	·
